Experimental data as given in ChEMBL document CHEMBL5705905, “Pharmacological targeting of kinases MST1 and MST2 augments tissue repair and regeneration” (Sci Transl Med, 2016).
Activity calls are given as the source filed them. The calls are words filed in the database; no cut-off is given here.

Key:
[1] = molecular target: Tyrosine-protein kinase JAK2 (Homo sapiens) (UniProt O60674); assay: Inhibition of JAK2 JH1 domain (unknown origin) assessed as remaining activity at 1 uM by Kinome scan method relative to control
[2] = molecular target: Mast/stem cell growth factor receptor Kit (Homo sapiens) (UniProt P10721); assay: Inhibition of KIT (unknown origin) assessed as remaining activity at 1 uM by Kinome scan method relative to control
[3] = molecular target: Tyrosine-protein kinase Mer (Homo sapiens) (UniProt Q12866); assay: Inhibition of MERTK (unknown origin) assessed as remaining activity at 1 uM by Kinome scan method relative to control
[4] = molecular target: Dual specificity protein kinase CLK1 (Homo sapiens) (UniProt P49759); assay: Inhibition of CLK1 (unknown origin) assessed as remaining activity at 1 uM by Kinome scan method relative to control
Procedure, shortened: (§1)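 Active-site-dependent competition-binding profiling (KINOMEscan) at 1 μM against a 468-kinase panel; compound supplied from a 10 mM DMSO stock. Read-out is ctrl% = (test signal − positive control signal)/(negative control signal − positive control signal) × 100. DMSO is the negative control (100%) and a control compound the positive control (0%). Lower ctrl% means tighter binding.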

[5] = molecular target: Tyrosine-protein kinase Lyn (Homo sapiens) (UniProt P07948); assay: Inhibition of LYN (unknown origin) assessed as remaining activity at 1 uM by Kinome scan method relative to control
Sequence of Tyrosine-protein kinase Lyn (Homo sapiens) (P07948 2-512 limits assumed): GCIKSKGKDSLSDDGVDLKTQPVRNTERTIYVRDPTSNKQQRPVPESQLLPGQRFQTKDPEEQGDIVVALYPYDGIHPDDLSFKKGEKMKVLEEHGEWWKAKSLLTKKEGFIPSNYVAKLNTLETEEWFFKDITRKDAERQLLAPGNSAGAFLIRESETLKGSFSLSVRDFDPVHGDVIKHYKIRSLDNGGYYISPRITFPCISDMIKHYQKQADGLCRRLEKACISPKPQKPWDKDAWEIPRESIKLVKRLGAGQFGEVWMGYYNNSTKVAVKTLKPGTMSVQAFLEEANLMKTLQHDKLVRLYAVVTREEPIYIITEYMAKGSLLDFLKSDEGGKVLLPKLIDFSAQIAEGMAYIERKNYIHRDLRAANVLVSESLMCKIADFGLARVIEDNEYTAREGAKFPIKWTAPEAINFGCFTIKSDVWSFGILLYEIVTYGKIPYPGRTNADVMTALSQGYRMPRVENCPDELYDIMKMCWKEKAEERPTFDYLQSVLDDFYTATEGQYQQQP

[6] = system: Proto-oncogene tyrosine-protein kinase receptor Ret (Homo sapiens), P07949 [M918T]; assay: Inhibition of RET M918T (unknown origin) assessed as remaining activity at 1 uM by Kinome scan method relative to control
Mus musculus = assay: Protection against APAP induced liver injury in mouse assessed as decrease in mortality rate at 1 mg/kg, ip administered at 2.5 hrs in the presence of NAC; type: functional, organism-based
[7] = molecular target: Serine/threonine-protein kinase SIK2 (Homo sapiens) (UniProt Q9H0K1); assay: Inhibition of SIK2 (unknown origin) assessed as remaining activity at 1 uM by Kinome scan method relative to control
Sequence of Serine/threonine-protein kinase SIK2 (Homo sapiens) (Q9H0K1 whole entry, looked up, the tested form may be a part): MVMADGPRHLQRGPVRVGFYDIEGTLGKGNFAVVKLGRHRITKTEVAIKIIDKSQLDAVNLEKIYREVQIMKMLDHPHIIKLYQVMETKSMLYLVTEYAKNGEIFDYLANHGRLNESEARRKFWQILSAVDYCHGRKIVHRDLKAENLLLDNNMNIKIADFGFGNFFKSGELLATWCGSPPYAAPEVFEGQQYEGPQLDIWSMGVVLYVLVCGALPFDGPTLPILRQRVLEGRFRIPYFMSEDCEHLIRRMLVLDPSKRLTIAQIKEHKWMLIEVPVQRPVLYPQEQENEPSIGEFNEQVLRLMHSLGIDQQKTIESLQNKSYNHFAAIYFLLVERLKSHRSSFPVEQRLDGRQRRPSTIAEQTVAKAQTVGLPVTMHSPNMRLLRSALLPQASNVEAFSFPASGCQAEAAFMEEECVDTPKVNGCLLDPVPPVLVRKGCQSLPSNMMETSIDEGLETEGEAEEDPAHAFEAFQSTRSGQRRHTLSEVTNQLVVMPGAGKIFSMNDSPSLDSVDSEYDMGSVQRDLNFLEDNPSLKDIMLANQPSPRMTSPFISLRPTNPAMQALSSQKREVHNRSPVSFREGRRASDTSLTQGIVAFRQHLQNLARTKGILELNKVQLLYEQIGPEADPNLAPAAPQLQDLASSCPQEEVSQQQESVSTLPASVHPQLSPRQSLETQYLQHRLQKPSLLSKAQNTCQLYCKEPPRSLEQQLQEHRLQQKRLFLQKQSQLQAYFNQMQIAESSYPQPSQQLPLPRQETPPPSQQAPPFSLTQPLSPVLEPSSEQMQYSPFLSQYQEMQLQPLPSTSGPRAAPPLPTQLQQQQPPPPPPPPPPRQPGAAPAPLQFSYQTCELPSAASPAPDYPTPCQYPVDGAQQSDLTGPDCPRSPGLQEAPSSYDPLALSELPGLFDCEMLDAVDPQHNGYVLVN

[8] = molecular target: Ribosomal protein S6 kinase alpha-1 (Homo sapiens) (UniProt Q15418); assay: Inhibition of C-terminal kinase domain RSK1 (unknown origin) assessed as remaining activity at 1 uM by Kinome scan method relative to control
Sequence of Ribosomal protein S6 kinase alpha-1 (Homo sapiens) (Q15418 whole entry, the tested form may be a part): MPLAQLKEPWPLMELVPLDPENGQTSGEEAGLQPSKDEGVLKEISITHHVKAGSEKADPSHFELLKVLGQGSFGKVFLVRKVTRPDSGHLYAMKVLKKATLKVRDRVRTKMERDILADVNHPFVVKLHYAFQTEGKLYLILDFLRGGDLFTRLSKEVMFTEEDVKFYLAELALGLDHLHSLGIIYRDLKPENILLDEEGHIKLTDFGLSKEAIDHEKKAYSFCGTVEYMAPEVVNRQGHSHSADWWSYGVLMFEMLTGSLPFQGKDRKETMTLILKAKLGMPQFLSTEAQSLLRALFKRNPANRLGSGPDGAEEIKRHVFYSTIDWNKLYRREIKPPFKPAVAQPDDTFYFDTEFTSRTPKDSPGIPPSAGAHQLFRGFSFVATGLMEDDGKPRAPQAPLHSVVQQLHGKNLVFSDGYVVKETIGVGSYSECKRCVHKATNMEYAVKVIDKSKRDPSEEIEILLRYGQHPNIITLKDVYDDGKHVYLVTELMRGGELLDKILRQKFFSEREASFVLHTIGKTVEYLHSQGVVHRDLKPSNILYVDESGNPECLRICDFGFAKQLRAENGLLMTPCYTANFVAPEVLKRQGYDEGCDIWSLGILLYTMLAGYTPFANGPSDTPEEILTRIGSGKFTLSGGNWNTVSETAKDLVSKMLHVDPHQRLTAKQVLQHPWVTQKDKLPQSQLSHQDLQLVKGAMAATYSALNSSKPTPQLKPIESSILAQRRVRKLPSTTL
Procedure, shortened: (§2)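 Active-site-dependent competition-binding (KINOMEscan) panel of 468 kinases, test compound at 1 μM (from a 10 mM DMSO stock). Read-out is ctrl% = (test signal − positive control signal)/(negative control signal − positive control signal) × 100. DMSO is the negative control (100%) and a control compound is the positive control (0%). Lower ctrl% means tighter binding.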

HepG2 = assay: Induction of apoptosis in human HepG2 cells assessed as late apoptosis cells at 3 uM by annexinV staining (Rvb =0.84 %); type: functional
[9] = molecular target: Tyrosine-protein kinase ABL1 (Homo sapiens, UniProt P00519, Q252H); assay: Inhibition of phosphorylated ABL1 Q252H mutant (unknown origin) in presence of ATP by enzymatic assay
[10] = molecular target: Tyrosine-protein kinase ABL2 (Homo sapiens) (UniProt P42684); assay: Inhibition of ABL2 (unknown origin) assessed as remaining activity at 1 uM by Kinome scan method relative to control; procedure, shortened: as §2
[11] = molecular target: Dual specificity mitogen-activated protein kinase kinase 1 (Homo sapiens) (UniProt Q02750); assay: Inhibition of MEK1 (unknown origin) assessed as remaining activity at 1 uM by Kinome scan method relative to control
[12] = molecular target: Serine/threonine-protein kinase NIM1 (Homo sapiens) (UniProt Q8IY84); assay: Inhibition of NIM1 (unknown origin) assessed as remaining activity at 1 uM by Kinome scan method relative to control
[13] = molecular target: Serine/threonine-protein kinase TAO3 (Homo sapiens) (UniProt Q9H2K8); assay: Inhibition of TAOK3 (unknown origin) assessed as remaining activity at 1 uM by Kinome scan method relative to control
Sequence of Serine/threonine-protein kinase TAO3 (Homo sapiens) (Q9H2K8 whole entry): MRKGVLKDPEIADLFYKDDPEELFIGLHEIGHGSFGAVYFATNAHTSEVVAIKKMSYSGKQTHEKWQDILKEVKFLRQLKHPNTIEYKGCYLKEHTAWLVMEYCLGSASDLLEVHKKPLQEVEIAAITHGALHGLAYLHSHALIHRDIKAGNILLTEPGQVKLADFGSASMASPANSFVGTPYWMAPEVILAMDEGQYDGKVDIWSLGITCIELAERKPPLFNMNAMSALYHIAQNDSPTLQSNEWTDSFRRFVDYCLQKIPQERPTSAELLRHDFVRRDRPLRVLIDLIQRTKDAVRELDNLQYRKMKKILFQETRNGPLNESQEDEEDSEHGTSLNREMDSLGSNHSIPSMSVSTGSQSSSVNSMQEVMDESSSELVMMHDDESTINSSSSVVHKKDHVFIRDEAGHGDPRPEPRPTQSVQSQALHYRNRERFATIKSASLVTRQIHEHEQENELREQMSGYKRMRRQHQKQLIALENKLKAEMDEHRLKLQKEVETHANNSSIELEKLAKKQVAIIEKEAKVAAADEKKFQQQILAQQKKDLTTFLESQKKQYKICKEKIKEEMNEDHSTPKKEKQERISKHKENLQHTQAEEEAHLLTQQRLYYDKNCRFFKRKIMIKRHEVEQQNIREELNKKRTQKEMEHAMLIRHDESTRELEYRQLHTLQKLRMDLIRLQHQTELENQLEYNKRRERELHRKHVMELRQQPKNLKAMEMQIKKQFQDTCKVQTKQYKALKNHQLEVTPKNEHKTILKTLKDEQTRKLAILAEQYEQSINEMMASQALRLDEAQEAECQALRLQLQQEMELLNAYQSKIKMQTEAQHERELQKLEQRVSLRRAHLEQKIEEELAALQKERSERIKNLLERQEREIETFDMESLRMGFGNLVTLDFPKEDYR

[14] = molecular target: NT-3 growth factor receptor (Homo sapiens) (UniProt Q16288); assay: Inhibition of TRKC (unknown origin) assessed as remaining activity at 1 uM by Kinome scan method relative to control
[15] = molecular target: Ephrin type-A receptor 7 (Homo sapiens) (UniProt Q15375); assay: Inhibition of EPHA7 (unknown origin) assessed as remaining activity at 1 uM by Kinome scan method relative to control
[16] = AUC (0 to infinity) in male Sprague-Dawley rat at 10 mg/kg, po measured for 24 hrs by LC-MS/MS analysis; type: ADME, organism-based; conditions: in vivo
Procedure, shortened: (§3)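 Sprague-Dawley rats, single intravenous or oral dose. Parameters (half-life, AUC, bioavailability) reported in a supplementary table.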

[17] = molecular target: T1, Serine/threonine-protein kinase 4 (Homo sapiens, UniProt Q13043); assay: Inhibition of Flag-tagged full-length MST1 (unknown origin) transfected in HEK293T cells assessed as MOB1a phosphorylation level incubated for 3 hrs by immunoblot analysis
T1 sequence (Q13043 whole entry): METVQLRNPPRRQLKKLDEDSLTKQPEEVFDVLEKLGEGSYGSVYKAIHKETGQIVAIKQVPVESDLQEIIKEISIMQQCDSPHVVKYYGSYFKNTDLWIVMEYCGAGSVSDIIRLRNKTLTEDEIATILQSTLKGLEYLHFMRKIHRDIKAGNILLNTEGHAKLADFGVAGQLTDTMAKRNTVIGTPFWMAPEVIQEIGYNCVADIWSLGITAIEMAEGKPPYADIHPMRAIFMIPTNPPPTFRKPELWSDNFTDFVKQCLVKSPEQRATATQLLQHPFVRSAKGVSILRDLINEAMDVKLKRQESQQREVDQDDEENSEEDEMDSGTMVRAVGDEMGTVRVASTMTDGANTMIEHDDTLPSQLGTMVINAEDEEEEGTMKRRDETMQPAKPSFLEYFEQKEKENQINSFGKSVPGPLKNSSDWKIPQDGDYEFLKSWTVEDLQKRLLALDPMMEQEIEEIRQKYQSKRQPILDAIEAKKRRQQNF

[18] = molecular target: Tyrosine-protein kinase receptor UFO (Homo sapiens) (UniProt P30530); assay: Inhibition of AXL (unknown origin) assessed as remaining activity at 1 uM by Kinome scan method relative to control; procedure, shortened: as §2
[19] = system: Tyrosine-protein kinase ABL1 (Homo sapiens), P00519 [M351T]; assay: Inhibition of phosphorylated ABL1 M351T mutant (unknown origin) assessed as remaining activity at 1 uM by Kinome scan method relative to control
[20] = molecular target: Mitogen-activated protein kinase kinase kinase 5 (Homo sapiens) (UniProt Q99683); assay: Inhibition of ASK1 (unknown origin) assessed as remaining activity at 1 uM by Kinome scan method relative to control; procedure, shortened: as §2
Sequence of Mitogen-activated protein kinase kinase kinase 5 (Homo sapiens) (Q99683 whole entry): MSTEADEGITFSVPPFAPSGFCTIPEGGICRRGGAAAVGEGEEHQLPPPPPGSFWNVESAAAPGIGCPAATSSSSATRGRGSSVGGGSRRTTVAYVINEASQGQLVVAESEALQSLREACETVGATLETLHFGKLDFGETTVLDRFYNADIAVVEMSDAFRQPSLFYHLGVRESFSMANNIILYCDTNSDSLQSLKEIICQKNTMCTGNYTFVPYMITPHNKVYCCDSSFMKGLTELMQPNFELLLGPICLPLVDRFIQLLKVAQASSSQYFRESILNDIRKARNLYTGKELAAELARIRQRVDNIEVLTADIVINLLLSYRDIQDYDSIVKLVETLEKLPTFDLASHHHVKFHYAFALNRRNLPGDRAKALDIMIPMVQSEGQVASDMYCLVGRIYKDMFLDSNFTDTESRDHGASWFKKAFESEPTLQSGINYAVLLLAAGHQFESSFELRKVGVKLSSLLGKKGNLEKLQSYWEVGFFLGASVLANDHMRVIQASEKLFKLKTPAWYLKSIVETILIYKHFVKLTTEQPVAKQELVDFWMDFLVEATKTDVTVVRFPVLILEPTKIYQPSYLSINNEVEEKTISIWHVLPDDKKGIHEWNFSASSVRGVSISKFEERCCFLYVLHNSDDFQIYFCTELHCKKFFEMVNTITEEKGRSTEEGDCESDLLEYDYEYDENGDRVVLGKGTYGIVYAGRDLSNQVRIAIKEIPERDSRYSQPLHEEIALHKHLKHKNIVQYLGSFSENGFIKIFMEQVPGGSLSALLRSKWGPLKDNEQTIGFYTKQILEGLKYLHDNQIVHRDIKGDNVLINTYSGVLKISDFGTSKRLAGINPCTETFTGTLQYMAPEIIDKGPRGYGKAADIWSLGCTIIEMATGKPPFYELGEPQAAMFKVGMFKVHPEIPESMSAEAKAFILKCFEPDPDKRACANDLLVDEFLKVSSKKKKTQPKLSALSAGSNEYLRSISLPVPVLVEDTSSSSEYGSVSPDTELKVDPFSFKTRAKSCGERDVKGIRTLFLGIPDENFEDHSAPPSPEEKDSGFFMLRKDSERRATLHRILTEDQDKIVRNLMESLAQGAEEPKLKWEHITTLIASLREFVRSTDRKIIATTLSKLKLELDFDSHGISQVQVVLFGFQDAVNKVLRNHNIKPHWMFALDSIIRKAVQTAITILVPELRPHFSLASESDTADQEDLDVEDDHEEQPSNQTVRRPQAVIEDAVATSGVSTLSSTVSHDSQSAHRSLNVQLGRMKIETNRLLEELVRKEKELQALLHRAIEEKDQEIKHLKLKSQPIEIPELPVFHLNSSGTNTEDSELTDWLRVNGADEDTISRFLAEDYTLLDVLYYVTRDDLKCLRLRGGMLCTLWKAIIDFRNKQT

[21] = AUC (0 to t) in male Sprague-Dawley rat at 5 mg/kg, iv measured for 24 hrs by LC-MS/MS analysis; type: ADME, organism-based; conditions: in vivo; procedure, shortened: as §3
[22] = Tmax in male Sprague-Dawley rat at 10 mg/kg, po measured for 24 hrs by LC-MS/MS analysis; type: ADME, organism-based; conditions: in vivo
[23] = molecular target: Calcium/calmodulin-dependent protein kinase kinase 1 (Homo sapiens) (UniProt Q8N5S9); assay: Inhibition of CAMKK1 (unknown origin) assessed as remaining activity at 1 uM by Kinome scan method relative to control; procedure, shortened: as §1
Sequence of Calcium/calmodulin-dependent protein kinase kinase 1 (Homo sapiens) (Q8N5S9 whole entry, looked up): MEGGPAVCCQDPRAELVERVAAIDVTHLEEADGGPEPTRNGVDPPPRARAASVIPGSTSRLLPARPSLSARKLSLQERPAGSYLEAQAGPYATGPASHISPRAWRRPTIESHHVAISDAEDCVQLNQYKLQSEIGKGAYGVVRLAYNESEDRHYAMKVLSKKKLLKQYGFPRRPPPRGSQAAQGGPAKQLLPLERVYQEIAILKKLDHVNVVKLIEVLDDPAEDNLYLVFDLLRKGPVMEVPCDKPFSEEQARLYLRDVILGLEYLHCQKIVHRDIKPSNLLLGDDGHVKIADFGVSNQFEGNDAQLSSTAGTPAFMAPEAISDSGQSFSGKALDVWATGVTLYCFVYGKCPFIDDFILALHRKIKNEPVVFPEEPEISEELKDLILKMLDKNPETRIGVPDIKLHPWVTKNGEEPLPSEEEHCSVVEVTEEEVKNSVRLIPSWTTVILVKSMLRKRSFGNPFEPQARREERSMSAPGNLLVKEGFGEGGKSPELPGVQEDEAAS

Q: With `CN1C(=O)c2sccc2N(C)c2nc(Nc3ccc(S(N)(=O)=O)cc3)ncc21` as the compound, how does the Activity [1] read?
A: 15%

Q: What about the Activity [2] of the same compound?
A: 100%

Q: What about the Activity [3] of the same compound?
A: 100%

Q: What about the Activity [4] of the same compound?
A: 72%

Q: And the Activity [5]?
A: 100%

Q: What about the Activity [6] of the same compound?
A: 78%

Q: What about the Activity (Mus musculus) of the same compound?
A: Active

Q: And the Activity [7]?
A: 100%

Q: What about the Activity [8] of the same compound?
A: 100%

Q: And the Activity (HepG2)?
A: 0.96%

Q: What about the IC50 [9] of the same compound?
A: 11.6 nM

Q: And the Activity [10]?
A: 96%

Q: What about the Activity [11] of the same compound?
A: 91%

Q: And the Activity [12]?
A: 61%

Q: What about the Activity [13] of the same compound?
A: 4.5%

Q: And the Activity [14]?
A: 55%

Q: What about the Activity [15] of the same compound?
A: 98%

Q: What about the AUC(0-inf) [16] of the same compound?
A: 1040 ng·h/mL

Q: And the IC50 [17]?
A: 71.1 nM

Q: What about the Activity [18] of the same compound?
A: 86%

Q: And the Activity [19]?
A: 5.5%

Q: What about the Activity [20] of the same compound?
A: 100%

Q: What about the AUC(0-t) at 24 h [21] of the same compound?
A: 1260 ng·h/mL

Q: What about the Tmax [22] of the same compound?
A: 3 h

Q: What about the Activity [23] of the same compound?
A: 80%
